Test results: ChEMBL document CHEMBL1149657, “Benzylamine histamine H(3) antagonists and serotonin reuptake inhibitors” (Bioorg Med Chem Lett, 2007)

Legend:
[1] = target: Sodium-dependent serotonin transporter (Homo sapiens, UniProt P31645); test: Binding affinity to human SERT
[2] = Plasma concentration in rat at 10 mg/kg, po after 6 hrs; type: ADME, organism-based; design: dose 10 mg/kg, route oral
[3] = Drug level in rat brain at 10 mg/kg, po after 6 hrs; type: ADME, organism-based; design: dose 10 mg/kg, route oral; details: read-out: Drug uptake
[4] = Plasma concentration in rat at 10 mg/kg, po after 1 hr; type: ADME, organism-based; design: dose 10 mg/kg, route oral
[5] = Plasma concentration in rat at 10 mg/kg, po after 3 hrs; type: ADME, organism-based; design: dose 10 mg/kg, route oral
[6] = Drug level in rat brain at 10 mg/kg, po after 1 hr; type: ADME, organism-based; design: dose 10 mg/kg, route oral; details: read-out: Drug uptake
[7] = Drug level in rat brain at 10 mg/kg, po after 3 hrs; type: ADME, organism-based; design: dose 10 mg/kg, route oral; details: read-out: Drug uptake
[8] = target: Sodium-dependent noradrenaline transporter (Homo sapiens, UniProt P23975); test: Binding affinity to human NET
Sequence of Sodium-dependent noradrenaline transporter (P23975 whole entry): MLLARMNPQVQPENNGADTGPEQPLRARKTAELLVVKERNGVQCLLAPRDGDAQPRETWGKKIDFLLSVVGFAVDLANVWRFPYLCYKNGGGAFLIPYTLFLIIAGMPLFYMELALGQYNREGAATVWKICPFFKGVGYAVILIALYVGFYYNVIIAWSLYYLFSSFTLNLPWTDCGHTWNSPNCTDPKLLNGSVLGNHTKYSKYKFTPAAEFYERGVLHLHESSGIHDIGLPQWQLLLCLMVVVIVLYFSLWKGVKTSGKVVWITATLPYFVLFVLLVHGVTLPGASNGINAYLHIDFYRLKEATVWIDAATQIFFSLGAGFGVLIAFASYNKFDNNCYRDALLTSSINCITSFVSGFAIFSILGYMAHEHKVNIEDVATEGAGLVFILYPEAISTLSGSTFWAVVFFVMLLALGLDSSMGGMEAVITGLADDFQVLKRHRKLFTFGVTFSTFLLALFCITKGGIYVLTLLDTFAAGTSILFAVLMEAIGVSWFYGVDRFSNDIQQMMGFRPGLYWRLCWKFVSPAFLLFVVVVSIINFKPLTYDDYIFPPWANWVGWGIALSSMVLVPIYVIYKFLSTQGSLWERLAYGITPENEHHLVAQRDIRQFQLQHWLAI
Method in brief: (§1)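 Human NET and DAT Ki values from one experiment run in triplicate.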

[9] = target: Sodium-dependent dopamine transporter (Homo sapiens, UniProt Q01959); test: Binding affinity to human DAT; method in brief: as §1
Sequence of Sodium-dependent dopamine transporter (Q01959 whole entry): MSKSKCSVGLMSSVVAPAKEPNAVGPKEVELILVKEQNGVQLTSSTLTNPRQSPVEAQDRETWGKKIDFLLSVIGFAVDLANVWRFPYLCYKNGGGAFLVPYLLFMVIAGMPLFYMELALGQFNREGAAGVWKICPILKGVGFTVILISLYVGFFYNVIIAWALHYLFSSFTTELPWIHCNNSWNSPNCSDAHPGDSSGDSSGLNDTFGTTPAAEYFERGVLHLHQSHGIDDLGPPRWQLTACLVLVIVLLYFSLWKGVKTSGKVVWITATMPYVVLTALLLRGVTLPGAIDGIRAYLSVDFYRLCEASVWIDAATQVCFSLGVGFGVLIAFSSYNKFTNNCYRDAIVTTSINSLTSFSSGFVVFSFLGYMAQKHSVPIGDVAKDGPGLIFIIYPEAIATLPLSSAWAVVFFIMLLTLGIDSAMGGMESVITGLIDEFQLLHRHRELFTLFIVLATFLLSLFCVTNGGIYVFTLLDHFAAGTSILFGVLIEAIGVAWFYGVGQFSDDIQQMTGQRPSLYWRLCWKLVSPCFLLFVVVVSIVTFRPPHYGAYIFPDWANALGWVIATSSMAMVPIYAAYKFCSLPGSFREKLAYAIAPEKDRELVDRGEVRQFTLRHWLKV

Histamine H3 receptor = Histamine H3 receptor (Homo sapiens, UniProt Q9Y5N1); test: Binding affinity to human histamine H3 receptor
Sequence of Histamine H3 receptor (Q9Y5N1 whole entry): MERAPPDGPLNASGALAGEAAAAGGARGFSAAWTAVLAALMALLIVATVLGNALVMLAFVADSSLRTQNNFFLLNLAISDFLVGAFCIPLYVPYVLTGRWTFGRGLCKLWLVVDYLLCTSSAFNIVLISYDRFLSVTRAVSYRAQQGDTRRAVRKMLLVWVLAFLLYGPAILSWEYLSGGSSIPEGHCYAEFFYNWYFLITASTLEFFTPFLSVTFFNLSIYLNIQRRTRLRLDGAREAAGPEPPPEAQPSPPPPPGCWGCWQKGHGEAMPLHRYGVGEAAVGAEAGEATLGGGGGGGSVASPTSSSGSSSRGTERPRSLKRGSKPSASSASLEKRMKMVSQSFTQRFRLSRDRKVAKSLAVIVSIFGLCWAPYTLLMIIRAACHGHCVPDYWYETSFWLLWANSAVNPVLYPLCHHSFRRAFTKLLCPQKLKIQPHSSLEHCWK

[10] = target: Sodium-dependent serotonin transporter (Rattus norvegicus, UniProt P31652); test: Binding affinity to rat SERT
Sequence of Sodium-dependent serotonin transporter (Rattus norvegicus, UniProt P31652) (P31652 whole entry): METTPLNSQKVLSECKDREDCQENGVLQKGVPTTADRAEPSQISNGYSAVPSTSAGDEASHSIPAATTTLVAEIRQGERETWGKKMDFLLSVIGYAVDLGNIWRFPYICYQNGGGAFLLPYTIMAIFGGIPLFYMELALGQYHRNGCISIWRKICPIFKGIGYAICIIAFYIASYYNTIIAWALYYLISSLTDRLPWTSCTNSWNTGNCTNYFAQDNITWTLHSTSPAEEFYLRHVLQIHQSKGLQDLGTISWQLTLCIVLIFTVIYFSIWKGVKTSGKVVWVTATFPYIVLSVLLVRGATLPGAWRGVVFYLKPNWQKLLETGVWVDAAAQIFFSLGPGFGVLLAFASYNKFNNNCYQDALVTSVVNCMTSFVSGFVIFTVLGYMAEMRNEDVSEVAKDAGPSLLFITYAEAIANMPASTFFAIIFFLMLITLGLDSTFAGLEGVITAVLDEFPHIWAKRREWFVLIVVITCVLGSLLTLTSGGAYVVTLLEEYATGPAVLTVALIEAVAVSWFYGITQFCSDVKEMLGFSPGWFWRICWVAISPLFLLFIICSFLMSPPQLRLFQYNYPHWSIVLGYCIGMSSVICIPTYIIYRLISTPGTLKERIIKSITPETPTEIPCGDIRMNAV

Sequence of Sodium-dependent serotonin transporter (Homo sapiens, UniProt P31645) (P31645 whole entry): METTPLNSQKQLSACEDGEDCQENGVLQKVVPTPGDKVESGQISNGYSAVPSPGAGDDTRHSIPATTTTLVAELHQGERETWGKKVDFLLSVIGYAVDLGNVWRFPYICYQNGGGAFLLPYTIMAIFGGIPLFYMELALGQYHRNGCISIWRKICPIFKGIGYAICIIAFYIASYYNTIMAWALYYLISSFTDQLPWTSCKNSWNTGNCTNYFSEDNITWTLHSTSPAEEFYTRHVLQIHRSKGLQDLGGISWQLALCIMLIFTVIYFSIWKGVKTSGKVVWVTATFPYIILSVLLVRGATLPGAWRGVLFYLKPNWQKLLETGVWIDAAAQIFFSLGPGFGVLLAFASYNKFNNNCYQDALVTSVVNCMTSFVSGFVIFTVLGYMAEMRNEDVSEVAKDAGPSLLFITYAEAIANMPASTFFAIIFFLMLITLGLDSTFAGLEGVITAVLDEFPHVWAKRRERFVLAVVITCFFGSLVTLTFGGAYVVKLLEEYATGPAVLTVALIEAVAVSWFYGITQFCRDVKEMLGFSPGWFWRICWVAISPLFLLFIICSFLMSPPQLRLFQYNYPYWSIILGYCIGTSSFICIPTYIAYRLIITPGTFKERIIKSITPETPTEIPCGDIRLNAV

Row | Structure (SMILES) | Ki [1] [nM] | concentration at 6 h [2] [nM] | concentration at 6 h [3] [nM] | concentration at 1 h [4] [nM] | concentration at 3 h [5] [nM] | concentration at 1 h [6] [nM] | concentration at 3 h [7] [nM] | Ki [8] [nM] | Ki [9] [nM] | Ki (Histamine H3 receptor) [nM] | Ki [10] [nM]
1 | COc1ccc([C@@H]2CN(C)Cc3cc(OCCCN4CCC(F)CC4)ccc32)cc1 | 2.7 |  |  |  |  |  |  |  |  |  | 
2 | CNCc1cc(C#CCCN2CCSCC2)ccc1Oc1ccc(SC)cc1 |  | 250 | 10 | 45 | 360 | 87 | 360 |  |  |  | 
3 | CNCc1cc(C#CCCN2CCOCC2)ccc1Oc1ccc(SC)cc1 |  |  |  |  |  |  |  | 290 | 700 |  | 
4 | CNCc1cc(C#CCCN2CCOCC2)ccc1Oc1ccc(Cl)c(C(F)(F)F)c1 |  | 110 | 3560 | 53 | 120 | 370 | 1860 |  |  |  | 
5 | CNCc1cc(C#CCCN2CCC(F)CC2)ccc1Oc1ccc(SC)cc1 |  | 10 | 130 | 23 | 8 | 44 | 63 | 96 | 190 |  | 
6 | CNCc1cc(C#CCCN(C)C2CC2)ccc1Oc1ccc(SC)cc1 |  | 12 | 240 | 39 | 24 | 200 | 220 | 250 | 400 |  | 
7 | CNCc1cc(C#CCCN2CCOCC2)ccc1Oc1ccc(C(F)(F)F)cc1 |  | 150 | 5400 | 240 | 310 | 1770 | 4650 |  |  |  | 
8 | CNCc1cc(Br)ccc1Oc1ccc(SC)cc1 | 1.7 |  |  |  |  |  |  |  |  | 9000 | 0.5
9 | CNCc1cc(C#CCCN2CCOCC2)ccc1Oc1ccc(SC)c(C)c1 |  |  |  |  |  |  |  | 240 | 1000 |  | 
10 | CNCc1cc(C#CCCN2CCOCC2)ccc1Oc1ccc(F)cc1Cl |  | 8 | 400 | 30 | 18 | 270 | 440 |  |  |  | 
11 | CCN(CC)CCCOc1cc2c(cn1)C(c1ccc(Cl)c(Cl)c1)CN(C)C2 (stereo not given) | 26 |  |  |  |  |  |  |  |  | 7 | 
12 | CNCc1cc(C#CCCNC2CC2)ccc1Oc1ccc(SC)cc1 |  | 27 | 520 | 17 | 32 | 120 | 320 |  |  |  | 
13 | CNCc1cc(C#CCCN2CCOCC2)ccc1Oc1cccc(F)c1 |  | 48 | 1870 | 110 | 91 | 820 | 1420 |  |  |  | 
14 | CNCc1cc(C#CCCN2CCOCC2)ccc1Oc1ccc(Cl)cc1 |  | 28 | 1660 | 68 | 40 | 1380 | 1700 |  |  |  | 
15 | CNCc1cc(C#CCCN2CCNC(=O)C2)ccc1Oc1ccc(SC)cc1 | 1.3 |  |  |  |  |  |  |  |  |  | 
16 | CNCc1cc(C#CCCN2CCOCC2)ccc1Oc1cccc(Cl)c1 |  | 270 | 10100 | 180 | 230 | 2370 | 5130 |  |  |  | 
